Here are results for twelve compounds from ChEMBL document CHEMBL1144619, “The synthesis and biological evaluation of novel series of nitrile-containing fluoroquinolones as antibacterial agents” (Bioorg Med Chem Lett, 2007).

≈ marks a conversion by molar mass, not a printed value. Some results are limits rather than exact numbers.

The test system of one data set is Haemophilus influenzae. Description: Antibacterial activity against Haemophilus influenzae HI3542. The class given is functional. Conditions: HI-3542.
For data set [1], the target named is Voltage-gated inwardly rectifying potassium channel KCNH2 (Homo sapiens, UniProt Q12809). Description: Displacement of [3H]dofetilide from human ERG by fliter binding assay.
For data set [2], the system named is Streptococcus pneumoniae. Description: Antibacterial activity against Streptococcus pneumoniae SV1. The class given is functional.
The test system of the next data set is Moraxella catarrhalis. In words: Antibacterial activity against Moraxella catarrhalis BC-3531. The class given is functional.
The subject of data set [3] is Staphylococcus aureus. Description: Antibacterial activity against Staphylococcus aureus UC76. The class given is functional.
Data set [4] relates to Streptococcus pneumoniae. Description: Antibacterial activity against fluoroquinolone resistance Streptococcus pneumoniae SP3765. Format: functional.
Data set [5] relates to Staphylococcus aureus. Description: Antibacterial activity against Staphylococcus aureus SA2552. The class given is functional.
A further data set addresses hERG (KCNH2) (Homo sapiens, UniProt Q12809). Description: Displacement of [3H]dofetilide from human ERG at 300 uM. The conditions noted are these: probe [3H]dofetilide. An outline of the steps: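 Radioligand filter-binding assay measuring displacement of [3H]-dofetilide from the hERG channel, run as in a patent protocol.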
Data set [6] can be described thus: Volume of distribution in rat at 1 mg/kg, iv. The conditions noted are these: in vivo, read-out: Vdss. Details: dose 1 mg/kg, route intravenous. Format: ADME, organism-based.
Data set [7] can be described thus: Clearance in rat at 1 mg/kg, iv. Details: dose 1 mg/kg, route intravenous. Format: ADME, organism-based. Conditions: in vivo.
In another data set the test system is Rattus norvegicus. In words: AUC in rat at 1 mg/kg, iv. Format: ADME, organism-based, Plasma. Details: dose 1 mg/kg, route intravenous. The conditions noted are these: in vivo.
A short description of data set [8]: Bioavailability in rat at 5 mg/kg, po. The conditions noted are these: in vivo. Format: ADME, organism-based.
The nature of data set [9]: Cmax in rat at 5 mg/kg, po. Format: ADME, organism-based. Further details: dose 5 mg/kg, route oral. The conditions noted are these: in vivo.
Data set [10] is described as follows: Half life in rat at 1 mg/kg, iv. The class given is ADME, organism-based. Further details: dose 1 mg/kg, route intravenous. Conditions: in vivo.

hERG (KCNH2), sequence (Q12809 whole entry): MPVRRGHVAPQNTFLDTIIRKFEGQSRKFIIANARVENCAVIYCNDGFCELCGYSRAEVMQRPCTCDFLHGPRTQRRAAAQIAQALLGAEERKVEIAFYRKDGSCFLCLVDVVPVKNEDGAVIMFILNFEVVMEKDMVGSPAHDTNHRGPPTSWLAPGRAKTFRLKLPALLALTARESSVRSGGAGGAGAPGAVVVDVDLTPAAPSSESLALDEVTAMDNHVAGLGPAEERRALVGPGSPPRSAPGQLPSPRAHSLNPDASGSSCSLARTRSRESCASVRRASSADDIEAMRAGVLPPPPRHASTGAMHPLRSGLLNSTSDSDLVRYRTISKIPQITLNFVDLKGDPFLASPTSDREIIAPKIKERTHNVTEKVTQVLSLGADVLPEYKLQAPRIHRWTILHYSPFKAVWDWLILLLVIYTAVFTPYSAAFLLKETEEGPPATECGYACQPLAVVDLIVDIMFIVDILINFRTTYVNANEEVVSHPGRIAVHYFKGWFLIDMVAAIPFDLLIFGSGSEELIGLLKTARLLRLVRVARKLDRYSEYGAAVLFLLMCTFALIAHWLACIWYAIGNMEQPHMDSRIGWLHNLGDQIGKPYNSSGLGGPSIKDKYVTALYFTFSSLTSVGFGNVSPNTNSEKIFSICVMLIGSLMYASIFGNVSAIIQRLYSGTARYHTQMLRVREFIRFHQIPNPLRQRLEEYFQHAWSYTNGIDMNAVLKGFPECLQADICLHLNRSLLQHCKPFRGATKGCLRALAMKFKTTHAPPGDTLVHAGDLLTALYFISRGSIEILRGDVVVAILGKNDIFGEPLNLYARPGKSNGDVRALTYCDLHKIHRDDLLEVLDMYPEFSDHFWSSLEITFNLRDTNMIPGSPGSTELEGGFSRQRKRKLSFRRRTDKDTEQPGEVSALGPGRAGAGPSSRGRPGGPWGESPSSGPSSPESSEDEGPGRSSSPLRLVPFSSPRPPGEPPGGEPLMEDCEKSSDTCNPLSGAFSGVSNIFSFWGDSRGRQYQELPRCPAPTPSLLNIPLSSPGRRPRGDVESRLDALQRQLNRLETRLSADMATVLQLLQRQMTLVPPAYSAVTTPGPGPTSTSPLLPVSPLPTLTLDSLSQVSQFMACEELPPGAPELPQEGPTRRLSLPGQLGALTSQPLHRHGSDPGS
Voltage-gated inwardly rectifying potassium channel KCNH2, sequence (Q12809 whole entry): as above

As for `COc1c(N2CC[C@@H](CN)C2)c(F)cc2c(=O)c(C(=O)O)cn(C3CC3)c12`, the MIC in the data set on Haemophilus influenzae was 0.015 µg/mL (≈ 0.04 µM); in the data set on Streptococcus pneumoniae [2], 0.06 µg/mL (≈ 0.16 µM); against Moraxella catarrhalis, 0.125 µg/mL (≈ 0.333 µM); against Staphylococcus aureus [3], 0.015 µg/mL (≈ 0.04 µM); with Streptococcus pneumoniae [4], 1 µg/mL (≈ 2.66 µM); against Staphylococcus aureus [5], 0.06 µg/mL (≈ 0.16 µM). Further, the Ki in data set [1] is 24 µM.
For `COc1c(N2CC[C@@H]([C@@H](N)CC#N)C2)c(F)cc2c(=O)c(C(=O)O)cn(C3CC3)c12`, the MIC was 0.008 µg/mL (≈ 0.0193 µM) in the data set with Haemophilus influenzae; 0.008 µg/mL (≈ 0.0193 µM) against Streptococcus pneumoniae [2]; 0.03 µg/mL (≈ 0.0724 µM) against Moraxella catarrhalis; 0.001 µg/mL (≈ 0.00241 µM) with Staphylococcus aureus [3]; 0.125 µg/mL (≈ 0.302 µM) in the data set with Streptococcus pneumoniae [4]; 0.002 µg/mL (≈ 0.00483 µM) against Staphylococcus aureus [5]. In data set [1], the Ki is more than 150 µM. Also, at 300 µM the inhibition at hERG (KCNH2) was 29%.
With `COc1c(N2CC[C@@H](CN)C2)ccc2c(=O)c(C(=O)O)cn(C3CC3)c12`, the MIC stood at 0.06 µg/mL (≈ 0.168 µM) in the data set on Haemophilus influenzae; 0.125 µg/mL (≈ 0.35 µM) with Streptococcus pneumoniae [2]; 0.5 µg/mL (≈ 1.4 µM) in the data set with Moraxella catarrhalis; 0.03 µg/mL (≈ 0.0839 µM) in the data set on Staphylococcus aureus [3]; 4 µg/mL (≈ 11.2 µM) against Streptococcus pneumoniae [4]; 0.25 µg/mL (≈ 0.699 µM) in the data set with Staphylococcus aureus [5]. The same compound returned a Ki in data set [1] of 64 µM.
Turning to `CC1COc2c(N3CC[C@@H]([C@@H](N)CC#N)C3)c(F)cc3c(=O)c(C(=O)O)cn1c23` (some centres undefined), the MIC is 0.008 µg/mL (≈ 0.02 µM) in the data set with Haemophilus influenzae; 0.015 µg/mL (≈ 0.0375 µM) against Streptococcus pneumoniae [2]; 0.125 µg/mL (≈ 0.312 µM) against Moraxella catarrhalis; 0.008 µg/mL (≈ 0.02 µM) in the data set with Staphylococcus aureus [3]; 0.125 µg/mL (≈ 0.312 µM) in the data set on Streptococcus pneumoniae [4]; 0.06 µg/mL (≈ 0.15 µM) against Staphylococcus aureus [5]. In data set [1], this compound came in with a Ki of more than 150 µM. This compound yielded an inhibition at 300 µM on hERG (KCNH2) of 22%.
Regarding `CCC1(CN)CN(c2c(F)cc3c(=O)c(C(=O)O)cn(C4CC4)c3c2C)C1`, the MIC was 0.015 µg/mL (≈ 0.0402 µM) in the data set on Haemophilus influenzae; 0.06 µg/mL (≈ 0.161 µM) against Streptococcus pneumoniae [2]; 0.125 µg/mL (≈ 0.335 µM) against Moraxella catarrhalis; 0.015 µg/mL (≈ 0.0402 µM) against Staphylococcus aureus [3]; 1 µg/mL (≈ 2.68 µM) against Streptococcus pneumoniae [4]; 0.03 µg/mL (≈ 0.0803 µM) in the data set on Staphylococcus aureus [5]. For the same compound, the affinity in data set [1] corresponds to a Ki of 45 µM.
Regarding `CCC1(CNCCC#N)CN(c2c(F)cc3c(=O)c(C(=O)O)cn(C4CC4)c3c2C)C1`, the MIC against Haemophilus influenzae stood at 0.06 µg/mL (≈ 0.141 µM); against Streptococcus pneumoniae [2], 0.125 µg/mL (≈ 0.293 µM); against Moraxella catarrhalis, 0.25 µg/mL (≈ 0.586 µM); with Staphylococcus aureus [3], 0.03 µg/mL (≈ 0.0703 µM); with Streptococcus pneumoniae [4] it was 2 µg/mL (≈ 4.69 µM); against Staphylococcus aureus [5], 0.03 µg/mL (≈ 0.0703 µM). In data set [6], the Vd was 1 L/kg. For the same compound, the clearance in data set [7] was 13 mL/min/kg. The Ki in data set [1] was more than 150 µM. Moreover, in the data set on Rattus norvegicus, the AUC stood at 6.5 ug/hr.ml. Besides, in data set [8], the bioavailability was 92%. The Cmax in data set [9] came out at 2600 ng/mL. The half-life in data set [10] is 84 min. Further, the inhibition at 300 µM on hERG (KCNH2) was found to be 25%.
For `COc1c(N2CC[C@@H]([C@H](C)NCCC#N)C2)ccc2c(=O)c(C(=O)O)cn(C3CC3)c12`, the MIC was 0.5 µg/mL (≈ 1.18 µM) against Haemophilus influenzae; 0.25 µg/mL (≈ 0.589 µM) in the data set on Streptococcus pneumoniae [2]; 1 µg/mL (≈ 2.36 µM) with Moraxella catarrhalis; 0.03 µg/mL (≈ 0.0707 µM) in the data set on Staphylococcus aureus [3]; 2 µg/mL (≈ 4.71 µM) with Streptococcus pneumoniae [4]; 0.125 µg/mL (≈ 0.294 µM) in the data set with Staphylococcus aureus [5].
Regarding `CC1COc2c(N3CC[C@@H]([C@H](C)N)C3)c(F)cc3c(=O)c(C(=O)O)cn1c23` (some centres undefined), the MIC against Haemophilus influenzae was determined as 0.008 µg/mL (≈ 0.0213 µM); in the data set with Streptococcus pneumoniae [2] it was 0.03 µg/mL (≈ 0.0799 µM); with Moraxella catarrhalis, 0.06 µg/mL (≈ 0.16 µM); with Staphylococcus aureus [3], 0.015 µg/mL (≈ 0.04 µM); against Streptococcus pneumoniae [4] it was 0.25 µg/mL (≈ 0.666 µM); in the data set with Staphylococcus aureus [5], 0.125 µg/mL (≈ 0.333 µM). In data set [1], this compound yielded an inhibition constant (Ki) of more than 100 µM. The compound further came in with an inhibition at 300 µM on hERG (KCNH2) of 35%.
In the case of `COc1c(N2CC[C@@H](CNCCC#N)C2)c(F)cc2c(=O)c(C(=O)O)cn(C3CC3)c12`, the MIC came to 0.125 µg/mL (≈ 0.292 µM) against Haemophilus influenzae; 0.125 µg/mL (≈ 0.292 µM) with Streptococcus pneumoniae [2]; 0.5 µg/mL (≈ 1.17 µM) against Moraxella catarrhalis; 0.03 µg/mL (≈ 0.07 µM) against Staphylococcus aureus [3]; 2 µg/mL (≈ 4.67 µM) in the data set with Streptococcus pneumoniae [4]; 0.06 µg/mL (≈ 0.14 µM) against Staphylococcus aureus [5]. The compound further yielded a Ki in data set [1] of 106 µM.
Take `O=C(O)c1cn(C2CC2)c2cc(N3CCNCC3)c(F)cc2c1=O` [CIPROFLOXACIN]: the MIC in the data set with Haemophilus influenzae was 0.008 µg/mL (≈ 0.0241 µM); against Moraxella catarrhalis, 0.03 µg/mL (≈ 0.0905 µM); against Streptococcus pneumoniae [4] it was 16 µg/mL (≈ 48.3 µM); against Staphylococcus aureus [5], 1 µg/mL (≈ 3.02 µM).
As for `C[C@H]1COc2c(N3CCN(C)CC3)c(F)cc3c(=O)c(C(=O)O)cn1c23.C[C@H]1COc2c(N3CCN(C)CC3)c(F)cc3c(=O)c(C(=O)O)cn1c23.O` [LEVOFLOXACIN], the MIC against Haemophilus influenzae stood at 0.015 µg/mL; against Moraxella catarrhalis, 0.06 µg/mL; against Staphylococcus aureus [3], 0.125 µg/mL; against Staphylococcus aureus [5] it was 0.5 µg/mL. The compound also came in with an inhibition at 300 µM at hERG (KCNH2) of 10%.
For the compound `CN[C@@H](C)[C@@H]1CCN(c2c(F)cc3c(=O)c(C(=O)O)cn(C4CC4)c3c2OC)C1` [PREMAFLOXACIN], the MIC is 0.015 µg/mL (≈ 0.0372 µM) with Haemophilus influenzae; 0.008 µg/mL (≈ 0.0198 µM) in the data set on Streptococcus pneumoniae [2]; 0.06 µg/mL (≈ 0.149 µM) in the data set on Moraxella catarrhalis; 0.015 µg/mL (≈ 0.0372 µM) with Staphylococcus aureus [3]; 0.125 µg/mL (≈ 0.31 µM) against Streptococcus pneumoniae [4]; 0.06 µg/mL (≈ 0.149 µM) against Staphylococcus aureus [5]. Also, the Ki in [1] is more than 150 µM. On hERG (KCNH2), at 300 µM the inhibition was 40%.
